Experiments:
Homo sapiens [1] = species: Homo sapiens; assay: Concentration required to inhibit ADP-induced platelet aggregation by 50%
Homo sapiens [2] = species: Homo sapiens; assay: Concentration inhibits collagen-induced platelet aggregation by 50%(Human blood); assay type: functional
Method in brief: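 Human platelets from citrated PRP washed in HEPES-buffered saline pH 7.4 (EGTA 5 mM, PGE1 1 μM), aequorin-loaded, resuspended with 1 mM MgCl2 and 1 mM CaCl2 at (3-4) × 10^5 platelets/μL. Fibrinogen 1.2 μg added, 37 °C, 1100 rpm stirring. Compound in 95% ethanol added 1 min before collagen (5 μg). Aggregation recorded 5 min. IC50 from linear regression of IC% on log concentration.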

[3] = Partition coefficient (logP); assay type: physicochemical; settings: octanol/water

IC50 (Homo sapiens [1]) [µM]	IC50 (Homo sapiens [2]) [µM]	logP ([3]; read-out: logP)	IC50 (Homo sapiens [1]; Homo sapiens) [µM]	logP [3]	SMILES
–	–	8.03	–	–	O=C(C1CCCN(Cc2ccc(CN3CCCC(C(=O)N(Cc4ccccc4)Cc4ccccc4)C3)cc2)C1)N(Cc1ccccc1)Cc1ccccc1 (stereo unspecified)
–	–	4.18	53.6	–	O=C(NCc1ccccc1)C1CCCN(Cc2ccc(CN3CCCC(C(=O)NCc4ccccc4)C3)cc2)C1 (stereo unspecified)
41.4	65.7	–	–	–	CCN(CC)C(=O)C1CCCN(Cc2ccc(CN3CCCC(C(=O)N(CC)CC)C3)cc2)C1 (stereo in doubt; 3a-B (0))
–	–	4.72	27.3	–	CN(Cc1ccccc1)C(=O)C1CCCN(Cc2ccc(CN3CCCC(C(=O)N(C)Cc4ccccc4)C3)cc2)C1 (stereo unspecified)
–	–	4.52	22.1	–	CCCCN(C)C(=O)C1CCCN(Cc2ccc(CN3CCCC(C(=O)N(C)CCCC)C3)cc2)C1 (stereo unspecified)
–	–	5.76	37.7	–	CCN(Cc1ccccc1)C(=O)C1CCCN(Cc2ccc(CN3CCCC(C(=O)N(CC)Cc4ccccc4)C3)cc2)C1 (stereo unspecified)
–	–	6.79	72.9	–	CCCN(Cc1ccccc1)C(=O)C1CCCN(Cc2ccc(CN3CCCC(C(=O)N(CCC)Cc4ccccc4)C3)cc2)C1 (stereo unspecified)

More lines, now with the values behind:

SMILES	IC50 (Homo sapiens [1]) [µM]	IC50 (Homo sapiens [2]) [µM]	logP ([3]; read-out: logP)	IC50 (Homo sapiens [1]; Homo sapiens) [µM]	logP [3]
CCN(CC)C(=O)C1CCCN(Cc2ccc(CN3CCCC(C(=O)N(CC)CC)C3)cc2)C1 (stereo in doubt; 3a-C (+))	15.3	10.7	–	–	–
CCCCN(CCCC)C(=O)C1CCCN(Cc2ccc(CN3CCCC(C(=O)N(CCCC)CCCC)C3)cc2)C1 (stereo unspecified)	–	–	7.63	58.7	–
CCN(CC)CC1CCCN(Cc2ccc(CN3CCCC(CN(CC)CC)C3)cc2)C1 (stereo unspecified)	–	–	4.8	1560	–
CCN(CC)C(=O)C1CCCN(Cc2ccc(CN3CCCC(C(=O)N(CC)CC)C3)cc2)C1 (stereo in doubt; 3a)	44.5	20.2	3.48	–	–
CCN(CC)C(=O)C1CCCN(Cc2ccc(CN3CCCC(C(=O)N(CC)CC)C3)cc2)C1 (single isomer, unassigned; (-))	233	199	–	–	–
Br.Br.CCCCCCCCCCNC(=O)C1CCCN(Cc2ccc(CN3CCCC(C(=O)NCCCCCCCCCC)C3)cc2)C1 (stereo unspecified)	–	–	–	862	10.202
